Experimental data from ChEMBL document CHEMBL1122142, “Synthesis and antiinflammatory activity of hexahydrothiopyrano[4,3-c]pyrazoles and related analogues” (J Med Chem, 1982).

How the values were obtained:
Cavia porcellus [1] = assay: The compound was evaluated for the delayed hypersensitivity skin reaction (DHSR) activity after subcutaneous administration; 11/27
Mus musculus [2] = species: Mus musculus; assay: The compound was evaluated for the mouse active Arthus (MAA) reaction activity expressed as inhibitory dose.; assay type: functional; conditions: read-out: ID50 (the source's name)
How it was run: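 CD-1 mice were sensitized ip with a 1:1 Freund's complete adjuvant emulsion containing BSA in saline, 5 weeks before challenge. Compound was suspended in 1% Na CMC in pyrogen-free saline and given as one ip or oral dose 1 h before skin challenge with BSA. Screening doses were 150 mg/kg ip and 300 mg/kg po, with some at 75 or 50 mg/kg ip. Lesions were excised 3.5 h after challenge and weighed against controls.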

Mus musculus [3] = assay: Inhibition of Mouse active Arthus (MAA) reaction activity was determined for peroral dose of 300 mg/kg in mouse; 31-40%; assay type: functional; conditions: route oral
Mus musculus [4] = assay: Inhibition of Mouse Active Arthus reaction following 150 mg/Kg i.p.; 41-60% inhibition.; assay type: functional; conditions: Mus musculus, ip
Cavia porcellus [5] = assay: The compound was evaluated for the delayed hypersensitivity skin reaction (DHSR) activity after subcutaneous administration; 8/1
Mus musculus [6] = assay: Mouse active Arthus (MAA) reaction activity was determined for an ip dose of 150 mg/kg in mouse; 31-40%; assay type: functional; conditions: route intraperitoneal
Mus musculus [7] = assay: Inhibition of Mouse active Arthus (MAA) reaction activity was determined for peroral screening dose of 150 mg/kg in mouse; 21-30%; assay type: functional; conditions: route oral
Cavia porcellus [8] = assay: Tested in delayed hypersensitivity skin reaction (DHSR) after subcutaneous administration, activity reported as percent inhibition of erythema/induration of lesion; 7/1; assay type: functional
How it was run: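 Male Hartley guinea pigs were sensitized with Mycobacterium tuberculosis in Freund's incomplete adjuvant, injected into each hind footpad and subcutaneously at the neck. After 3 weeks, 1.2 μg PPD was given intradermally. Compound in sesame oil was given sc, 3 animals per group, 30 min before and 5 h after PPD; screening dose 50 mg/kg.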

CN1CCN(CCCN2N=C3/C(=C/c4ccc([S+](C)[O-])cc4)CSCC3C2c2ccc([S+](C)[O-])cc2)CC1.O=C(O)/C=C\C(=O)O (stereo not drawn)
Activity (Cavia porcellus [1]): 11 | ED50 (Mus musculus [2]): 190 mg/kg | inhibition in vivo at 300 mg/kg (Mus musculus [3]): 31% | inhibition in vivo at 150 mg/kg (Mus musculus [4]): 41%

C#CCN1N=C2/C(=C/c3cccc(C(F)(F)F)c3)CS(=O)(=O)CC2C1c1cccc(C(F)(F)F)c1 (stereo not drawn)
Activity (Cavia porcellus [5]): 8 | inhibition in vivo at 150 mg/kg (Mus musculus [6]): 31%

CCCN1N=C2/C(=C/c3ccc(C(C)(C)C)cc3)CS(=O)(=O)CC2C1c1ccc(C(C)(C)C)cc1 (stereo not drawn)
inhibition in vivo at 150 mg/kg (Mus musculus [7]): 21% | Activity (Cavia porcellus [8]): 7
